Published values of several laboratories.
Lines come from different studies, so protocols differ.
Target: Mitogen-activated protein kinase 11 (MAPK11, Homo sapiens, UniProt Q15759)

For `COc1ncccc1-c1cnn2ccc(N3CCN(C(=O)OC(C)C)CC3)nc12`, the remaining binding was 89% (binding, competition with immobilised ligand; 1 µM).
`Cn1cncc1[C@@](O)(COc1ccc(C#N)cc1-c1ccc(OC(F)(F)F)cc1)c1ccc(C#N)cc1` has a remaining binding of 96% (cell-free assay, competition with immobilised ligand; 1 µM).
`CC(C)(C)c1cc(C=C(C#N)C#N)cc(Br)c1O` gave a remaining activity of 100% (enzyme activity, inhibitor; 0.5 µM).
The remaining binding of `Cc1nn(C)cc1-c1nc2c(N3CCN(Cc4ccc(Cl)cc4)CC3)c(Cl)cnc2[nH]1` is reported as 100% (binding, competition with immobilised ligand; 1 µM).
For `Cn1cc(-c2cc(F)cc(N3CCn4c(cc5c4CCCC5)C3=O)c2CO)cc(Nc2ccc(N3CCN(C4COC4)CC3)cn2)c1=O`, the inhibition was 11% (enzyme activity, inhibitor; 0.1 µM).
With `O=c1[nH]c2ccccc2n1C1CCN(Cc2ccc(-c3[nH]c4cc5ncnc5cc4nc3-c3ccccc3)cc2)CC1` the remaining signal was 102% (cell-free assay; 0.5 µM).
`Cn1cc(-c2cccc(N3CCc4c(sc5c4CC(C)(C)C5)C3=O)c2CO)cc(Nc2ccncn2)c1=O` gave an inhibition of 6% (enzyme activity, inhibitor; 1 µM).
For `Nc1ncc(-c2nc(N3CCOCC3)nc(N3CCOCC3)n2)c(C(F)F)n1`, the remaining binding was 98% (binding, competition with immobilised ligand; 10 µM).
